Bioassay records (PubChem)
Pf Dd2 growth – blocks growth of Plasmodium falciparum Dd2 parasites; P. falciparum Dd2 growth, SYBR Green, 72 h; stronger effect = lower value; activity change, % at 10 µM; hit rate 2.3% among 94,000; AID 1159554; in the data active = activity change below about -80%; inconclusive = no clear call, values can overlap the other calls
IDH1 R132H inh – inhibitors of human IDH1 R132H; O75874; IDH1 R132H reductase, diaphorase/resazurin fluorescence, 60 min; inhibition, % at 10 µM; hit rate 0.18% among 70,000; AID 624101; in the data active = inhibition above about 34%; inconclusive = no clear call, values can overlap the other calls; inactive = below about 11%;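 note: 0% = DMSO and 100% = no enzyme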
Target sequence (O75874 whole entry R132H): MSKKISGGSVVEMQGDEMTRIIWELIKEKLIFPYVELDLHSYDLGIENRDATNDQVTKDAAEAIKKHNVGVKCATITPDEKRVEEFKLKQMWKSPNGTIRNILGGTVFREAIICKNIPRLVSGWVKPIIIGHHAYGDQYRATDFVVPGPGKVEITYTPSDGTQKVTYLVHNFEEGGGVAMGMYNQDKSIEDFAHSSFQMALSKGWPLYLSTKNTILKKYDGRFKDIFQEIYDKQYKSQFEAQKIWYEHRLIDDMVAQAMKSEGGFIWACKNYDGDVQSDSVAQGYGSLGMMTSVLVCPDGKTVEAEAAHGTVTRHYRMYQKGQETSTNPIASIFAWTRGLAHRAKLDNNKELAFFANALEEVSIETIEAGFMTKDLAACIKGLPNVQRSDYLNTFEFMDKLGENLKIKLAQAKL
GASC1 inh – blocks human GASC-1 (KDM4C) demethylase activity; hit rate 0.15% among 96,000; inhibition, % at 12.5 µM; Q9H3R0; GST-KDM4C 2-372, H3K9me3 peptide, LANCE TR-FRET;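 active = mean replicate inhibition above about 25%, with at least 55% of replicates also reaching it, limit read from the data, passing the limit was not always enough; inconclusive = only one of those two conditions met; inactive = neither condition met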
Target sequence (Q9H3R0 2-372 limits assumed): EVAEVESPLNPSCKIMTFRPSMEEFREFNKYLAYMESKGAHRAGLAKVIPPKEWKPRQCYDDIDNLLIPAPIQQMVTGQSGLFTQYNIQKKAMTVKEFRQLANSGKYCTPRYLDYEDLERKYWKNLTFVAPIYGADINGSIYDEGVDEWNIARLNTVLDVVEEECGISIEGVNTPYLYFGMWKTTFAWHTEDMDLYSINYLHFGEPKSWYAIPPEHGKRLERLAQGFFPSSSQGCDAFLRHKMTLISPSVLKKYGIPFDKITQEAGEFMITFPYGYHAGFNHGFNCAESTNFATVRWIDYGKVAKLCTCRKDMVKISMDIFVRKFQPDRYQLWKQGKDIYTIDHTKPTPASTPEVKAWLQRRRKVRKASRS
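Test system: N-terminal GST-fused human GASC-1 (KDM4C) fragment, residues 2-372; quantity: GASC-1 enzyme at 10 nM final in reaction; dosing: single dose; schedule: 30 min demethylation and 1 h detection at room temperature; signal: LANCE TR-FRET, excitation 340 nm, emissions 618 and 671 nm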
T cruzi growth-1 – blocks T. cruzi growth in NIH3T3 culture; T. cruzi beta-gal in NIH3T3, GalScreen luminescence, 90 h; inhibition, % at 8.34 µM; hit rate 5.9% among 77,000; AID 624255;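 active = mean inhibition above about 93%, with at least 55% of replicates each passing it, limit read from the data, passing the limit was not always enough; inconclusive = only one of those two conditions holds; inactive = neither condition holds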
T cruzi growth-2 – blocks T. cruzi growth in NIH3T3 host cells | shares compounds with T cruzi growth-1 | hit rate 72% among 5,600 | T. cruzi beta-gal in NIH3T3, GalScreen luminescence, 90 h | inhibition, % at 8.35 µM;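 active = mean replicate inhibition above about 95% and at least 55% of replicates individually reaching it, limit read from the data; inconclusive = only one of the two criteria is met; inactive = neither criterion is met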
T cruzi growth-3 – inhibitors of T. cruzi proliferation. shares compounds with T cruzi growth-1. inhibition, % at 2.09 µM. AID 651740. T. cruzi beta-gal in NIH3T3, GalScreen luminescence, 90 h. hit rate 21% among 5,600;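 active = mean inhibition above about 95%, with at least 55% of replicates also reaching it, limit read from the data; inconclusive = meets just one of the two conditions; inactive = meets neither condition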;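 note: plate controls were neutral control median for no effect and positive control median for full effect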
3T3 cytotox – kills mouse NIH/3T3 fibroblasts | NIH/3T3 viability, CellTiter-Glo ATP luminescence, 90 h | shares compounds with T cruzi growth-1 | cytotoxicity (signal decrease), % at 8.35 µM | AID 651742 | hit rate 14% among 5,600;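 active = mean signal decrease across replicates above about 35% based on untreated-well scatter, with enough replicates individually passing, limit read from the data; inconclusive = no rule stated though some were filed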;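 note: 0% = median of neutral control wells and 100% = median of positive control wells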
NIH3T3 tox 2 – NIH/3T3 (mouse) viability loss. inhibition, % at 24.9 µM. shares compounds with T cruzi growth-1. NIH/3T3 viability, CellTiter-Glo ATP luminescence, 90 h. AID 651744. hit rate 56% among 5,600;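 active = mean loss of cell viability signal at or above a set limit, and enough replicates individually reaching it; inconclusive = meets only the mean limit or only the replicate share; inactive = meets neither condition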;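 note: 0% = median of neutral control wells and 100% = median of positive control wells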
* = called active by the depositor; ? = inconclusive; nt = no result given. Hits are enriched below; roughly 5.8% of the tested compounds scored in any of these assays.

SMILES | Pf Dd2 growth | IDH1 R132H inh | GASC1 inh | T cruzi growth-1 | T cruzi growth-2 | T cruzi growth-3 | 3T3 cytotox | NIH3T3 tox 2
O=C(C[C@H]1CC[C@@H]2[C@H](COC[C@@H](O)CN2C(=O)Nc2ccc(Cl)cc2)O1)NCCc1ccncc1 | 6.9 | nt | -1.5 | 106.0* | 95.8* | 84.5 | -5.2 | -11.5
C[C@@H]1CN([C@@H](C)CO)S(=O)(=O)c2ccc(C#CCN(C)C)cc2O[C@H]1CN(C)C(=O)c1ccccc1F | -37.3 | -0.2 | 1.2 | 100.8* | 108.7* | 89.3 | 11.1 | 5.7
Cc1ccc(-c2ccc([C@H]3[C@H](CO)N4CCCCN(C(=O)Nc5cccc(F)c5)C[C@@H]34)cc2)cc1 | 16.0 | nt | 0.6 | 105.7* | 99.5* | ? | 118.0* | 105.3*
COc1ccc(C#Cc2ccc3c(c2)O[C@H](CN(C)C(=O)Nc2cccc(OC)c2)[C@H](C)CN([C@H](C)CO)S3(=O)=O)cc1 | -77.9 | nt | -1.7 | 97.9* | 105.1* | 110.5* | 1.3 | 10.7
Cc1ccc(S(=O)(=O)N(C)C[C@@H]2OCCCC[C@H](C)Oc3ccc(N(C)C)cc3C(=O)N([C@@H](C)CO)C[C@H]2C)cc1 | -78.7 | -1.2 | -0.2 | ? | 77.0 | 29.8 | -13.2 | -20.4
C[C@H](CO)N1C[C@H](C)[C@@H](CN(C)C(=O)C2CCCCC2)Oc2ncc(C#CC3CC3)cc2C1=O | -15.0 | 1.0 | 2.2 | -9.7 | nt | nt | nt | nt
COCC#Cc1ccc2c(c1)O[C@H](CN(C)S(=O)(=O)c1cccc(F)c1)[C@H](C)CN([C@H](C)CO)S2(=O)=O | -82.3* | -0.6 | 5.3 | 107.3* | 93.3 | 74.4 | 29.8 | 62.5*
COCC(=O)N1CC[C@@H]2[C@H]1c1cc(-c3ccc(C#N)cc3)ccc1N[C@@H]2CO | -63.2 | nt | 0.9 | 113.7* | 99.5* | 41.3 | 5.1 | 11.1
COc1ccc(S(=O)(=O)n2cc(-c3ccc(F)cc3)c(N)n2)c(OC)c1 | nt | -0.1 | nt | nt | nt | nt | nt | nt
O=C(Nc1scc(-c2ccccc2)c1C(=O)NCc1ccco1)c1ccccc1 | nt | 0.3 | nt | nt | nt | nt | nt | nt
C[C@@H]1CN([C@@H](C)CO)S(=O)(=O)c2ccc(C#CCN(C)C)cc2O[C@@H]1CN(C)Cc1ccc2c(c1)OCO2 | -54.1 | -0.5 | 2.7 | 84.9 | nt | nt | nt | nt
O=C(Nc1sc2c(c1C(=O)NCc1cccnc1)CCCC2)c1ccc([N+](=O)[O-])cc1 | nt | 0.2 | nt | nt | nt | nt | nt | nt
C[C@H](CO)N1C[C@H](C)[C@H](CN(C)C(=O)c2ccc3c(c2)OCO3)Oc2ncc(C#Cc3ccccc3F)cc2C1=O | -73.5 | nt | -0.3 | 56.3 | nt | nt | nt | nt
Cc1ccc(S(=O)(=O)N(C)C[C@@H]2OCCCC[C@H](C)Oc3ccc(NC(=O)NC4CCCCC4)cc3C(=O)N([C@H](C)CO)C[C@@H]2C)cc1 | -48.4 | nt | 0.4 | 98.8* | 107.1* | 64.2 | -6.8 | 0.2
O=C(c1ccc(F)cc1)N1CCCCN2[C@H](CO)[C@@H](c3ccc(-c4ccc(F)cc4)cc3)[C@@H]2C1 | 0.8 | nt | nt | 100.5* | 99.1* | 102.7* | 17.9 | 104.0*
CCC(=O)N1CCCCN2[C@H](C1)[C@H](c1ccc(-c3cccnc3)cc1)[C@@H]2CO | -77.8 | nt | -0.8 | 113.1* | 33.6 | -0.5 | 5.8 | -9.3
CCn1c(SCC(=O)c2cccc([N+](=O)[O-])c2)nnc1-c1cccnc1 | nt | 0.1 | nt | nt | nt | nt | nt | nt
CCOC(=O)c1ccc(NC(=O)CSc2nc3sc4c(c3c(=O)[nH]2)CCC4)cc1 | nt | 3.2 | nt | nt | nt | nt | nt | nt
OC[C@@H]1[C@H](c2ccc(C#Cc3cccnc3)cc2)[C@H]2CN(Cc3ccccc3F)CCCCN12 | -75.0 | nt | -0.6 | 114.2* | 102.2* | 112.6* | 49.9* | 103.7*
CN(C)c1ccc2c(c1)[C@@H]1C[C@H](CC(=O)NCc3ccc(-c4ccccc4)cc3)O[C@@H](CO)[C@@H]1O2 | -57.7 | -4.8 | 6.1 | 52.3 | nt | nt | nt | nt
Cc1cc(C(=O)CSc2ncn[nH]2)c(C)n1-c1cc(F)ccc1F | nt | 0.7 | nt | nt | nt | nt | nt | nt
C[C@@H]1CCCCO[C@H](CN(C)Cc2ccccc2)[C@@H](C)CN([C@@H](C)CO)C(=O)c2cc(NC(=O)c3ccncc3)ccc2O1 | -12.7 | 2.7 | -0.9 | 97.7* | 15.7 | -36.0 | -17.8 | -25.2
N#C[C@@H]1[C@@H](c2ccccc2)[C@H](CO)N1C(=O)CN1CCOCC1 | 22.5 | nt | -1.1 | 64.0 | nt | nt | nt | nt
CC(=O)c1cccc(NC(=O)CSc2nccc(C)n2)c1 | nt | 0.1 | nt | nt | nt | nt | nt | nt
CCS(=O)(=O)N1CCCCN2[C@H](CO)[C@H](c3ccc(C#Cc4ccccn4)cc3)[C@@H]2C1 | 17.4 | nt | -0.6 | 63.6 | nt | nt | nt | nt
Cc1ccccc1S(=O)(=O)N1CC[C@@H]2[C@@H](CO)N(C)c3ccc(-c4cccc(C#N)c4)cc3[C@@H]21 | 6.3 | nt | -9.7 | 100.4* | 98.6* | 64.1 | 14.1 | 61.4*
C[C@H](CO)N1C[C@H](C)[C@H](CN(C)C(=O)Nc2ccc(C(F)(F)F)cc2)Oc2c(NC(=O)c3nc4ccccc4s3)cccc2C1=O | -55.3 | nt | 0.0 | ? | 102.7* | 87.0 | 44.6* | 80.0*
CC(C)CC#Cc1ccc([C@H]2[C@H](CO)N3CCCCN(S(=O)(=O)Cc4ccccc4)C[C@@H]23)cc1 | ? | nt | -2.2 | 100.2* | 103.7* | 91.6 | 23.7 | 106.6*
C[C@@H]1CCCCO[C@@H](CN(C)C(=O)Nc2ccc(C(F)(F)F)cc2)[C@@H](C)CN([C@H](C)CO)C(=O)c2cc(NC(=O)Nc3ccc(C(F)(F)F)cc3)ccc2O1 | -0.3 | nt | 1.5 | 115.6* | 107.7* | 92.8 | 28.5 | ?
CN(C)C(=O)c1cccc(-c2ccc3c(c2)[C@@H]2[C@@H](CCN2C(=O)C2CC2)[C@@H](CO)N3)c1 | -26.9 | nt | 2.2 | 106.2* | 98.8* | 77.1 | -3.8 | -1.4
